High-throughput results from PubChem.
proCasp7 act = activates human procaspase-7, counter-screen for procaspase-3 activators | recombinant procaspase-7, Ac-DEVD-pNA absorbance 405 nm; D23A/D198A/D206A triple mutant, cannot self-cleave; scale: DMSO 0, 5 µM enzyme 100 | AID 463210 | actives 0.093% (n = 330,000) | activation, % at 8.5 µM | P55210;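 active = percent activation above the screen-wide mean plus 3 SD, cut at about 25% in these data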
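Material: Procaspase-7 triple mutant (PC-7 D3A) | Quantity: 2 µM procaspase-7 mutant as dispensed | Reagent: DEVD-pNA substrate | Times: 1 h preincubation, 2 h reaction | Technique: 405 nm absorbance of p-nitroaniline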
proCasp3 act = procaspase-3 (human) activation; P42574; recombinant procaspase-3 D3A, Ac-DEVD-pNA absorbance 405 nm; activation, % at 8.5 µM; actives 0.11% (n = 330,000);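 active = activation above the mean of all tested compounds plus 3 SD, cut at about 21% in these data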;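 note: 0% = DMSO alone and 100% = DMSO wells spiked with extra 5 µM PC-3 D3A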
Target sequence (P42574 whole entry D9A/D28A/D175A): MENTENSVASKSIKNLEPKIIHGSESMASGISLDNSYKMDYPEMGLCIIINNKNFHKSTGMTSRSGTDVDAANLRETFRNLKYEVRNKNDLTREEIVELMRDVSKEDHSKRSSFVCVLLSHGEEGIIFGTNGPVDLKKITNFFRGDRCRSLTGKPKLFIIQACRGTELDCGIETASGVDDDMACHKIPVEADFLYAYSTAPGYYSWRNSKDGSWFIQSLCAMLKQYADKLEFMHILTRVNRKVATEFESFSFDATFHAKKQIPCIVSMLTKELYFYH
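material = Procaspase-3 D3A mutant | probe or stimulus = Ac-DEVD-pNA | compound = single dose, 8.5 µM nominal compound, 0.8% DMSO | timing = 1 h preincubation, 2 h reaction | measured by = 405 nm absorbance of p-nitroaniline, reads at 0 and 120 min | benchmarks = DMSO-only low control, 5 µM PC-3 D3A high control | repeats = singlicate, each compound tested once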
GAA850 FXN act = frataxin GAA850 promoter activation; HEK293 lucGAA850 FXN promoter luciferase reporter, 24 h; percent of 10 µM SAHA response; activation, % at 6 µM; actives 0.56% (n = 360,000);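 active = activation above the average of all compounds screened plus 3 SD, cutoff fixed separately per campaign, cut at about 7.5% in these data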;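 note: 0% = DMSO wells and 100% = 10 µM SAHA wells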
GAA30 counter = GAA30 FXN promoter activation counter-screen; shares compounds with GAA850 FXN act; HEK293 lucGAA30 FXN promoter luciferase, 24 h; DMSO = 0%, 5 µM ipriflavone = 100%; activation, % at 6 µM; actives 66% (n = 1,900); AID 588350;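 active = mean activation above the mean of solvent-only control wells plus 3 SD, cut at about 22% in these data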;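 note: counterscreen of GAA850 promoter hits where activity marks nonselective or luminescence artifacts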
GAA850 confirm = GAA850 FXN promoter activation confirmation; shares compounds with GAA850 FXN act; HEK293 lucGAA850 FXN promoter luciferase reporter, 24 h; 100% = activation by SAHA; activation, % at 6 µM; actives 86% (n = 1,900); AID 588351;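 active = mean activation above a set limit taken from the primary screen, cut at about 8% in these data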;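 note: 0% = DMSO wells and 100% = 10 µM SAHA wells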
* = called active by the depositor. Hits are enriched below; roughly 0.7% of the tested compounds scored in any of these assays.

Results for Cn1cc(CCNC(=O)C2CCC(=O)N(CCc3ccc(Cl)cc3)C2)cn1 (stereo unspecified) ?
proCasp7 act: -1.8; proCasp3 act: -1.2; GAA850 FXN act: 1.7

How did COc1cc2c(cc1OC)-c1cc(Nc3ccccc3Br)nc(=O)n1CC2 do in these assays?
proCasp7 act: -1.1; proCasp3 act: 2.5; GAA850 FXN act: 9.2*; GAA30 counter: 17.8; GAA850 confirm: 15.6*

Results for COCCCNc1nc(SCc2ccccc2)nc2sc3c(c12)CCC3 ?
proCasp7 act: -17.1; proCasp3 act: -19.4; GAA850 FXN act: 14.3*; GAA30 counter: 30.6*; GAA850 confirm: 21.5*

What do the screens show for `COCCNC(=O)C1(C)CCCN(Cc2cc(-c3ccccc3)nn2C)C1` (stereo unspecified)?
GAA850 FXN act: -0.4

How did C/C(=N\Nc1nc2ccccc2[nH]1)c1ccc(C)o1 do in these assays?
proCasp7 act: 0.9; proCasp3 act: -6.8; GAA850 FXN act: 8.4*; GAA30 counter: 120.7*; GAA850 confirm: 36.1*

Results for Cc1cc(C)nc(Nc2cccc(C(F)(F)F)c2)n1 ?
proCasp7 act: -3.5; proCasp3 act: -1.1; GAA850 FXN act: 0.8

Results for C[C@@H]1CN([C@H](C)CO)C(=O)c2cc(NC(=O)Nc3ccc(F)cc3)ccc2O[C@@H](C)CCCCO[C@H]1CN(C)S(=O)(=O)c1cccs1 ?
GAA850 FXN act: -3.7

How did CCc1cc(=O)oc2c(C)c(OCC(=O)NCCCN3CCCC3=O)ccc12 do in these assays?
proCasp7 act: -0.7; proCasp3 act: 2.5; GAA850 FXN act: 2.0

Results for Cc1ccc(CNC(=O)CSc2nnc(CNC(=O)c3ccccc3)o2)cc1 ?
proCasp7 act: 0.3; proCasp3 act: 3.2; GAA850 FXN act: 0.6

Results for COc1ccccc1N1CCN(S(=O)(=O)CCNC(=O)c2ccc(Br)o2)CC1 ?
proCasp7 act: -3.3; proCasp3 act: 13.7; GAA850 FXN act: -0.1

What do the screens show for `O=C(O)C1=CC(=C(c2ccc(O)c(C(=O)O)c2)c2ccc(O)c(C(=O)O)c2)C=CC1=O`?
proCasp7 act: 1.5; proCasp3 act: 4.9

How did COc1ccc(S(=O)(=O)N2CCOC2CNC(=O)C(=O)NCCCN2CCOCC2)cc1 (stereo unspecified) do in these assays?
proCasp7 act: 6.8; proCasp3 act: -8.6; GAA850 FXN act: 2.2

Results for CC1CCCC(NC(=O)CCNC(=O)c2ccccc2Cl)C1C (stereo unspecified) ?
proCasp7 act: -0.4; proCasp3 act: 2.5; GAA850 FXN act: 1.1

How did Cn1cc(CN2CCCC(CNC(=O)c3ccc4c(c3)OCO4)C2)c2ccccc21 (stereo unspecified) do in these assays?
proCasp7 act: 10.4; proCasp3 act: 2.2; GAA850 FXN act: 10.9*; GAA30 counter: 21.2; GAA850 confirm: 12.6*

Results for CC(C)(C)c1ccc(CC(=O)N2CCC2(C)C(=O)NS(=O)(=O)c2cccc(F)c2)cc1 (stereo unspecified) ?
GAA850 FXN act: 0.1

What do the screens show for `CC(C)(C)n1nnnc1C(c1ccc(C(F)(F)F)cc1)N(Cc1ccccc1)Cc1ccco1` (stereo unspecified)?
proCasp7 act: 13.7; proCasp3 act: -2.4; GAA850 FXN act: -0.2

Results for O=C(c1ccc(S(=O)(=O)N2CCCCC2)cc1)N1CCN(CCN2C(=O)c3cccc4cccc(c34)C2=O)CC1 ?
proCasp7 act: 5.9; proCasp3 act: -2.2; GAA850 FXN act: -0.5

What do the screens show for `CC[C@]12c3[nH]c4ccc(OC)cc4c3CCN1C(=O)C(CC(=O)NCC13CC4CC(CC(C4)C1)C3)C[C@@H]2C(=O)N1CCN(C(=O)c2ccco2)CC1` (stereo partly specified)?
proCasp7 act: 6.7; proCasp3 act: 4.3; GAA850 FXN act: 14.5*; GAA30 counter: 1.6; GAA850 confirm: 10.6*

Results for CCOP(=O)(OCC)c1nc(-c2cccc3ccccc23)oc1NCc1ccccc1 ?
proCasp7 act: 20.0; proCasp3 act: 18.7; GAA850 FXN act: 1.6

How did O=[N+]([O-])c1ccc(N/N=C/c2cccc(O)c2O)cc1 do in these assays?
proCasp7 act: -2.4; proCasp3 act: -3.8; GAA850 FXN act: 15.1*; GAA30 counter: 77.3*; GAA850 confirm: 39.6*

What do the screens show for `O=C(Cn1ncc(Cl)c(Cl)c1=O)N1CCN(Cc2ccccc2)CC1`?
GAA850 FXN act: -2.3

How did COc1ccc(OC)c(/C=C/C(=O)N2C(=O)c3cccc(N)c3C2=O)c1 do in these assays?
proCasp7 act: -6.0; proCasp3 act: -4.3; GAA850 FXN act: 9.2*; GAA30 counter: -2.5; GAA850 confirm: 8.9*
